Experimental data: ChEMBL document CHEMBL1158641, “Total synthesis of (+/-)-elegansidiol, (+/-)-farnesiferol B, and (+/-)-farnesiferol D” (2010)
Activity calls are given as the source filed them. No cut-off for these calls is given here.

Tests used:
A549 = test: Cytotoxicity against human A549 cells after 48 hrs by SRB assay; assay type: functional
In short: (§1)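 Compounds tested at […], triplicate wells, 48 h continuous exposure. SRB staining (0.4% in 1% acetic acid, 20 min RT), dye eluted with 10 mM trizma base, absorbance 540 nm (690 nm reference). GI50 from net-growth formula; experiments repeated three times.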

SK-N-SH = test: Cytotoxicity against human SK-N-SH cells after 48 hrs by SRB assay; assay type: functional; in short: as §1

| Compound | GI50 (A549; A549, 48 h) [µM] | LC50 (A549; A549, 48 h) [µM] | GI50 (SK-N-SH) | LC50 (SK-N-SH) | GI50 (A549) | LC50 (A549) |
| --- | --- | --- | --- | --- | --- | --- |
| C=C1CC[C@@H](O)C(C)(C)[C@@H]1CCC(C)=CCOc1ccc2ccc(=O)oc2c1 (mixture of isomers) | 25 | 46 | inactive | inactive |  |  |
| C=C1CC[C@H](O)C(C)(C)[C@@H]1CCC(C)=CCOc1ccc2ccc(=O)oc2c1 (mixture of isomers) |  |  | inactive | inactive | inactive | inactive |
| C=C1CC[C@H](O)C(C)(C)[C@@H]1CC/C(C)=C/CO (racemic) |  |  | inactive | inactive | inactive | inactive |
| COC(=O)Nc1nc2cc(C(=O)c3cccs3)ccc2[nH]1 [NOCODAZOLE] | 0.5 |  | 0.65 µM |  |  |  |
